The results in this text go back to ChEMBL document CHEMBL1134334, “3-Aryl[1,2,4]triazino[4,3-a]benzimidazol-4(10H)-ones: a new class of selective A1 adenosine receptor antagonists” (J Med Chem, 2001).

Molecules are shown by their SMILES.

The target in assay [1] is T1, Adenosine receptor A1 (Bos taurus, UniProt P28190).
T1 sequence (P28190 whole entry): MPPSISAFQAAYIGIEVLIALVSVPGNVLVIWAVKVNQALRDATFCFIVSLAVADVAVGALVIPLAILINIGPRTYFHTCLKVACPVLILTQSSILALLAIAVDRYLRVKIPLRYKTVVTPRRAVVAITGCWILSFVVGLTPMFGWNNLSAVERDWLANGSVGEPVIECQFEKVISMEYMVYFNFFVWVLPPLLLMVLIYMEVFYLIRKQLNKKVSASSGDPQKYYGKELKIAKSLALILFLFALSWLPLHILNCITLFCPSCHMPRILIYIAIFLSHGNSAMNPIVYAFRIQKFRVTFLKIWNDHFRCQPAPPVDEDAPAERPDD
The assay can be described thus: Intrinsic activity towards Adenosine A1 receptor as displacement of [3H]DPCPX from bovine cortical membranes with 1 mM GTP. A digest of the protocol: (§1)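 A1 binding in bovine cortical membranes with [3H]DPCPX as radioligand. Run with 1 mM GTP and without GTP, and the GTP shift was taken from comparing the two conditions. Compounds in DMSO, final ≤2%.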
On the technique in general: In a radioligand displacement assay an active substance lowers the binding of a labelled ligand.

Assay [2] addresses T1, Adenosine receptor A1. The assay can be described thus: Displacement of [3H]CHA from adenosine A1 receptors was determined in bovine cortical membranes. It is filed as cell membranes. The method, boiled down: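 A1 affinity measured by displacement of [3H]CHA (31 Ci/mmol) from bovine cortical membranes. Compounds in DMSO, final ≤2%. At least six concentrations spanning 3 orders of magnitude were used. Ki is the mean ± SEM of four separate assays, each run in triplicate.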

The target in assay [3] is T1, Adenosine receptor A1. Kind of assay: Intrinsic activity towards Adenosine A1 receptor using [3H]DPCPX from bovine cortical membranes without GTP. The method, boiled down: as §1
The target in assay [4] is Adenosine receptor A2a (Bos taurus). Kind of assay: Displacement of [3H]-CGS- 21680 from adenosine A2a receptor of bovine striatal membrane.
For assay [5], the target named is T2, Adenosine receptor A1 (Bos taurus) (UniProt P28190).
T2 sequence (whole entry): T1 sequence (P28190 whole entry)
Kind of assay: GTP shift for Adenosine A1 receptor. The class given is functional. A digest of the protocol: as §1

Assay [6] has as its system Adenosine receptor A2a (Bos taurus). The assay can be described thus: Displacement of [3H]-CGS- 21680 from adenosine A2a receptor in bovine striatal membrane at 10 uM. The note with it: Striatum.
The target in assay [7] is T1, Adenosine receptor A1. Kind of assay: Intrinsic activity towards Adenosine A1 receptor as displacement of [3H]DPCPX from bovine cortical membranes without GTP. The method, boiled down:
as §1

Assay [8] has as its system Adenosine receptor A3 (Bos taurus). The assay can be described thus: Displacement of [125 I]AB-MECA from adenosine A3 receptor in bovine cortical membranes at 1 uM.
Assay [9] concerns the target T2, Adenosine receptor A1 (Bos taurus). Kind of assay: Displacement of [3H]CHA from adenosine A1 receptor in bovine cortical membrane at 10 uM. The class given is cell membranes. A digest of the protocol:
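Competition against [3H]CHA (31 Ci/mmol) for A1 sites in bovine cortical membranes. Compounds dissolved in DMSO, final DMSO ≤2%.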

Usually Ki stands for a measure of affinity in units of concentration, obtained from inhibition or displacement. High values mean weaker binding, low ones tighter binding. On to `Oc1c(-c2ccccc2)nnc2nc3ccccc3n12`, for which the Ki on Adenosine receptor A1 [1] stood at 197 nM; on Adenosine receptor A1 [2], 85 nM; at Adenosine receptor A1 [3], 141 nM.

For the compound `Oc1c(-c2ccsc2)nnc2nc3ccccc3n12`, the Ki on Adenosine receptor A1 [2] turned out to be 119 nM; in [4], 5000 nM.

On to `O=c1c(-c2ccco2)nnc2n(-c3ccccc3)c3ccccc3n12`, for which the Ki at Adenosine receptor A1 [2] was determined as 315 nM. This lies in the sub-micromolar range.

Usually inhibition stands for the share of the control response that was lost under treatment. The low end stands for a response near the control, the high end for a response far below the control. With `Cn1c2ccccc2n2c(=O)c(-c3ccccc3)nnc12`, the Ki at Adenosine receptor A1 [1] was 119 nM; at Adenosine receptor A1 [2] it was 63 nM; on Adenosine receptor A1 [7], 93.1 nM. In addition, the GTP shift in assay [5] amounted to 1.3. Moreover, the values for the inhibition in [6] and in [8] were 25% and 0%, respectively.

On Adenosine receptor A1 [2], `O=c1c(-c2ccc(O)cc2)nnc2n(Cc3ccccc3)c3ccccc3n12` displayed an inhibitory constant (Ki) of 344 nM.

Regarding `Oc1ccc(-c2nnc3nc4ccccc4n3c2O)cc1O`, the Ki is 470 nM at Adenosine receptor A1 [2] and 3500 nM in assay [4].

At Adenosine receptor A1 [2], `Oc1c(-c2ccco2)nnc2nc3ccccc3n12` had an inhibitory constant (Ki) of 261 nM.

As for `Cn1c2ccccc2n2c(=O)cnnc12`, the inhibition worked out at 0% in assay [9] and 8% in assay [6].

With `C[C@H](Cc1ccccc1)Nc1ncnc2c1ncn2[C@@H]1O[C@H](CO)[C@@H](O)[C@H]1O` [(R)-PIA], the Ki at Adenosine receptor A1 [1] was 19.9 nM; at Adenosine receptor A1 [7], 4.2 nM.

In turn, `O=c1c(-c2ccsc2)nnc2n(Cc3ccccc3)c3ccccc3n12` registered a Ki at Adenosine receptor A1 [2] of 446 nM. This compound registered an inhibition in assay [6] of 60%.

For the compound `Cn1c2ccccc2n2c(=O)c(-c3ccco3)nnc12`, the Ki came out at 813 nM at Adenosine receptor A1 [2] and 6300 nM in assay [4].

As for `COc1ccc(-c2nnc3nc4ccccc4n3c2O)cc1`, the figures for the inhibition in assay [9] and in assay [6] were 30% and 16%, respectively.

Consider `Oc1cnnc2nc3ccccc3n12`, for which the inhibition in assay [9] was 34%; in [6] it was 0%.

At Adenosine receptor A1 [2], `Cn1c2ccccc2n2c(=O)c(-c3ccc(O)cc3)nnc12` registered a Ki of 206 nM. Moreover, the inhibition in assay [6] came to 43%.

On Adenosine receptor A1 [2], `Cn1c2ccccc2n2c(=O)c(-c3ccc(O)c(O)c3)nnc12` yielded an inhibition constant (Ki) of 459 nM.

`COc1ccc(-c2nnc3n(C)c4ccccc4n3c2=O)cc1` displayed a Ki on Adenosine receptor A1 [2] of 2050 nM. Further, in assay [6], the inhibition was found to be 7%.

In turn, `Oc1c(-c2cccs2)nnc2nc3ccccc3n12` showed a Ki at Adenosine receptor A1 [2] of 293 nM.

Compound `Oc1ccc(-c2nnc3nc4ccccc4n3c2O)cc1` gave a Ki at Adenosine receptor A1 [2] of 249 nM.

As for `O=c1c(-c2ccccc2)nnc2n(Cc3ccccc3)c3ccccc3n12`, the figures for the Ki on Adenosine receptor A1 [1], on Adenosine receptor A1 [2] and at Adenosine receptor A1 [7] were 184 nM, 274 nM and 240 nM, respectively.

On to `Oc1c(-c2ccc(Cl)cc2)nnc2nc3ccccc3n12`, for which the inhibition in [9] amounted to 44%; in [6] it was 8%.

`COc1ccc(-c2nnc3nc4ccccc4n3c2O)cc1OC`: on Adenosine receptor A1 [2], the affinity, expressed as Ki, was 1780 nM. Moreover, in [6], the inhibition stood at 35%.

As to `Cn1c2ccccc2n2c(=O)c(-c3ccc(Cl)cc3)nnc12`, the inhibition in [9] was determined as 66%; in assay [6], 0%.

Turning to `Cn1c2ccccc2n2c(=O)c(-c3ccsc3)nnc12`, the Ki on Adenosine receptor A1 [2] turned out to be 78 nM. The inhibition in [6] was determined as 55%.

On to `Cn1c2ccccc2n2c(=O)c(-c3cccs3)nnc12`, for which the affinity at Adenosine receptor A1 [2] corresponds to a Ki of 233 nM. This compound also gave an inhibition in [6] of 19%.

As for `O=c1c(-c2ccco2)nnc2n(Cc3ccccc3)c3ccccc3n12`, the results for the Ki (on Adenosine receptor A1 [2]; in assay [4]) were 990 nM and 1240 nM, respectively.

Regarding `O=c1c(-c2ccccc2)nnc2n(-c3ccccc3)c3ccccc3n12`, the Ki stood at 25 nM on Adenosine receptor A1 [1], 18 nM at Adenosine receptor A1 [2] and 24.7 nM at Adenosine receptor A1 [7].

On Adenosine receptor A1 [2], `Cc1nnc2nc3ccccc3n2c1O` showed a Ki of 3900 nM. For the same compound, the inhibition in assay [6] stood at 39%.

Consider `COc1ccc(-c2nnc3n(C)c4ccccc4n3c2=O)cc1OC`, for which the inhibition came to 24% in assay [9] and 18% in assay [6].

On to `Cc1nnc2n(C)c3ccccc3n2c1=O`, for which the inhibition is 46% in assay [9] and 0% in [6].
